Laboratory results taken from ChEMBL document CHEMBL1139923, “Biological evaluation of de-O-sulfonated analogs of salacinol, the role of sulfate anion in the side chain on the alpha-glucosidase inhibitory activity” (Bioorg Med Chem, 2007).
Activity calls are given as the source filed them. No cut-off for these calls is given here.

Columns and labels:
[1] = Inhibition of rat intestinal maltase
Outline: (§1)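 Intestinal α-glucosidase from the in vitro assay with maltose as substrate, 74 mM in the substrate solution. Compound was dissolved in DMSO and diluted in 0.1 M maleate buffer, giving 2.5% DMSO final. Substrate, compound and enzyme solutions were incubated at 37 °C for 30 min, stopped by 2 min in boiling water, and glucose was measured by glucose-oxidase.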

[2] = Inhibition of rat intestinal sucrase
Outline: (§2)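 Sucrose (74 mM in the substrate solution, 0.1 M maleate buffer) was the substrate for intestinal α-glucosidase. Test compound was added from a DMSO stock diluted in buffer (2.5% DMSO final) along with enzyme. The mixture ran 30 min at 37 °C and was halted by boiling for 2 min. Released glucose was quantified by the glucose-oxidase method.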

[3] = organism: Rattus norvegicus; assay: Inhibition of rat intestinal sucrase at 400 ug/ml; outline: as §2
[4] = organism: Rattus norvegicus; assay: Inhibition of rat intestinal maltase at 400 ug/ml; outline: as §1
[5] = organism: Rattus norvegicus; assay: Inhibition of rat intestinal maltase at 1092 uM; outline: as §1

Row | Compound | IC50 [1] [µM] | IC50 [2] [µM] | inhibition [3] [%] | inhibition [4] [%] | Activity [5]
1 | O=S(=O)([O-])O[C@@H](CO)[C@H](O)C[S@+]1C[C@@H](O)[C@H](O)[C@H]1CO [SALACINOL] | 9.6 | 2.5 | – | – | –
2 | O=S(=O)([O-])O[C@@H](CO)[C@H](O)C[S@@+]1C[C@H](O)[C@@H](O)[C@@H]1CO | > 1200 | > 1200 | 21 | 18 | –
3 | OC[C@H](O)[C@H](O)C[S@@+]1C[C@H](O)[C@@H](O)[C@@H]1CO | > 1090 | > 1090 | 48 | – | inactive
4 | OC[C@@H]1[C@@H](O)[C@H](O)C[S@@+]1C[C@@H](O)[C@@H](O)CO [listing 1 of 2 here] | 14 | 3.5 | – | – | –
5 | OC[C@@H]1[C@@H](O)[C@H](O)C[S@@+]1C[C@@H](O)[C@@H](O)CO [listing 2 of 2 here] | 15.6 | 3.7 | – | – | –
